In brackets after ≈: the same amount, converted by molar mass.

As usually defined, the MIC50 is an inhibitory concentration at the 50% level, which refers to growth in some studies and to a panel of isolates in others.

The subject of data set [1] is Y strain T. cruzi trypomastigotes. In words: Trypanosoma cruzi assay in infected J774 macrophages. In kind it is cell-based. The conditions noted are these: for activity against T. cruzi: 27 days treatment; for effect against the T. cruzi parasite in cell culture: infected macrophages.
For data set [2], the system named is Trypanosoma brucei brucei strain 221. Kind of data set: Trypanosoma brucei brucei assay. The note with it: for MIC50: Trypanosoma brucei, 48 h, read-out: Tbb MIC50; for trypanocidal activity against T. brucei: up to 100 μM. The data set is classed as cell-based.
The subject of another data set is J774 macrophages. In words: Compound toxicity for host macrophages in the T. cruzi assay. The data set is classed as cell-based. The conditions noted are these: 5 μM.
For another data set, the target named is cruzain (Trypanosoma cruzi, UniProt P25779). In words: Cruzain enzymatic assay in 96-well plate format. In kind it is biochemical. The note with it: secondary assays performed at UCSF. In a few lines: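 Recombinant cruzain (4 nM final) in 100 mM sodium acetate pH 5.5, 5 mM DTT, 0.001% Triton X-100, preincubated 5 min at room temperature with test compound in DMSO. Reaction started with Z-Phe-Arg-AMC (10 μM). AMC release was followed as the rate of fluorescence increase (ex 355, em 460 nm). DMSO-only wells served as uninhibited control. IC50 was obtained by curve fitting.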
Chain of cruzain (P25779 123-337 limits assumed): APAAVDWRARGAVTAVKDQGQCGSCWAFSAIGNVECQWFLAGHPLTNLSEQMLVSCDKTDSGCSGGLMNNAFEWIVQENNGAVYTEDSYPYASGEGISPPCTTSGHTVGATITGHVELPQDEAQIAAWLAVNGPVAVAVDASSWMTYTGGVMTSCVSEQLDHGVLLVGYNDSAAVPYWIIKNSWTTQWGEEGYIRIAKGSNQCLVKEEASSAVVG

On to `N#Cc1nc(Nc2cccc(C(F)(F)F)c2)nc(NC2CCCC2)n1` [Compound 28], for which the “activity against T. cruzi” value in data set [1] (5 μM) was “inactive”. The MIC50 in data set [2] was determined as 25 µM (≈ 8.71 µg/mL).

As to `N#Cc1nc(Nc2cccc(Br)c2)nc(NC2CCCC2)n1` [Compound 23], the toxicity against macrophages result in the data set on J774 macrophages is on record as “toxic”. For the same molecule, in data set [1], the “effect against the T. cruzi parasite in cell culture” value (from here on “effect against the T. cruzi parasite”) is on record as “no effect”. Besides, the MIC50 in data set [2] was 6 µM (≈ 2.16 µg/mL).

As to `N#Cc1nc(Nc2cccc([N+](=O)[O-])c2)nc(NC2CCCC2)n1` [Compound 20], in data set [2], the MIC50 is 100 µM (≈ 32.5 µg/mL).

On to `N#Cc1nc(Nc2cccc(F)c2)nc(NC2CCCC2)n1` [Compound 21], for which, in data set [2], the MIC50 amounted to 100 µM (≈ 29.8 µg/mL).

As to `N#Cc1nc(Nc2ccc(F)cc2)nc(NC2CCCC2)n1` [Compound 24], the MIC50 in data set [2] was more than 100 µM.

Take `N#Cc1nc(Nc2cc(F)cc(F)c2)nc(NC2CCCC2)n1` [Compound 29, 4-(cyclopentylamino)-6-(3,5-difluorophenylamino)-1,3,5-triazine-2-carbonitrile]: the toxicity against macrophages result in the data set with J774 macrophages is on record as “toxic”. Besides, in data set [2], the MIC50 came to 6 µM (≈ 1.9 µg/mL).

For the molecule `CN1CCN(C(=O)N[C@@H](Cc2ccccc2)C(=O)N[C@H](/C=C/S(=O)(=O)c2ccccc2)CCc2ccccc2)CC1` [Compound K777, reference compound], the “activity against T. cruzi” value in data set [1] (10 μM) is “cured cell infection”.

With `N#Cc1nc(N)nc(N(c2ccccc2)c2ccccc2)n1` [Compound 4], the “IC50 values (in words)” value at cruzain is listed as “mid-nanomolar”. Moreover, in data set [2], the MIC50 was more than 100 µM and the “trypanocidal activity against T. brucei” value was “no trypanocidal activity”.

`CCOc1nc(C#N)nc(N2CCCCC2)n1` [Compound 3]: the “IC50 values (in words)” value against cruzain was “mid-nanomolar”. Moreover, in data set [2], the MIC50 is more than 100 µM and the “trypanocidal activity against T. brucei” value is listed as “no trypanocidal activity”.

Take `N#Cc1nc(Nc2ccc(Br)cc2)nc(NC2CCCC2)n1` [Compound 26]: in data set [2], the MIC50 is more than 100 µM.

Regarding `CCn1cnc2c(Nc3cc(F)cc(F)c3)nc(C#N)nc21` [Compound 32, 6-(3,5-difluorophenylamino)-9-ethyl-9H-purine-2-carbonitrile], the “activity against T. cruzi” value in data set [1] (10 μM) is “inactive”. Further, in data set [1], the “effect against the T. cruzi parasite” value is on record as “no effect”. In addition, the MIC50 in data set [2] is 25 µM (≈ 7.51 µg/mL).

With `N#Cc1nc(Nc2cccc(Cl)c2)c2ncn(C3CCCC3)c2n1` [Compound 36], the “activity against T. cruzi” value in data set [1] (10 μM) is “inactive”. Also, the “effect against the T. cruzi parasite” value in data set [1] is recorded as “no effect”. Further, the MIC50 in data set [2] was 100 µM (≈ 33.9 µg/mL).

On to `N#Cc1nc(Nc2cc(Cl)cc(Cl)c2)nc(NC2CCCC2)n1` [Compound 30], for which, in data set [1] (5 μM), the “activity against T. cruzi” value is “inactive”. Further, in data set [2], the MIC50 is 25 µM (≈ 8.73 µg/mL).

On to `CCn1cnc2c(Nc3cccc(Cl)c3)nc(C#N)nc21` [Compound 35, 6-(3-chlorophenylamino)-9-ethyl-9H-purine-2-carbonitrile], for which the “activity against T. cruzi” value in data set [1] (10 μM) is “inactive”. Further, the “effect against the T. cruzi parasite” value in data set [1] is “no effect”. In data set [2], the MIC50 came to 25 µM (≈ 7.47 µg/mL).

With `N#Cc1nc(Nc2cccc(-c3ccccc3)c2)nc(NC2CCCC2)n1` [Compound 27], the “activity against T. cruzi” value in data set [1] (5 μM) is “inactive”. Further, the MIC50 in data set [2] was 25 µM (≈ 8.91 µg/mL).

`N#Cc1nc(NCC(F)F)nc(Nc2cc(F)cc(F)c2)n1` [Compound 31]: the MIC50 in data set [2] worked out at 6 µM (≈ 1.87 µg/mL).

Consider `Cc1cccc(Nc2nc(C#N)nc(NC3CCCC3)n2)c1` [Compound 25], for which the “activity against T. cruzi” value in data set [1] (5 μM) is “inactive”. The “effect against the T. cruzi parasite” value in data set [1] was “no effect”. For the same molecule, the MIC50 in data set [2] was found to be 25 µM (≈ 7.36 µg/mL).

With `N#Cc1nc(Nc2cccc(Cl)c2)nc(NC2CCCC2)n1` [Compound 22], the “activity against T. cruzi” value in data set [1] (5 μM) was “inactive”. The “effect against the T. cruzi parasite” value in data set [1] is on record as “no effect”. Also, the MIC50 in data set [2] is 6 µM (≈ 1.89 µg/mL).

Values taken from paper PMC2804034 (Journal of medicinal chemistry, 2010).
